The term MIC denotes the lowest concentration that inhibits growth of the organism.

The text below walks through data of ChEMBL document CHEMBL5247575 (J Med Chem, 2018).

The structures appear in SMILES notation.

Assay [1] deals with Escherichia coli. The assay is described as follows: Antibacterial activity against Escherichia coli DH10B by broth microdilution method. The format is functional. On the technique in general: In broth dilution the organism is exposed to a series of concentrations in liquid medium.
Assay [2] has as its system Escherichia coli. The assay is described as follows: Antibacterial activity against Escherichia coli DH10B transfected with pBR322-catI-KPC-2 by broth microdilution method. The format is functional.
Assay [3] concerns Pseudomonas aeruginosa. The assay is described as follows: Antibacterial activity against Pseudomonas aeruginosa 795 by broth microdilution method. The format is functional.
For assay [4], the system named is Pseudomonas aeruginosa. Briefly: Antibacterial activity against Pseudomonas aeruginosa 839 by broth microdilution method. Type of assay: functional.
Assay [5] concerns Escherichia coli. Briefly: Synergistic antibacterial activity against Escherichia coli DH10B transfected with pBC SK (-) OXA-48 assessed as cefepime MIC at 4 ug/ml by broth microdilution method. Particulars: dose 4 µg/ml. Type of assay: functional. A digest of the protocol: (§1)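 Broth microdilution per CLSI guidelines, using custom frozen panels. […] Each partner drug was also tested alone. MICs were run in triplicate and the modal value is reported.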

Assay [6] has as its system Klebsiella pneumoniae. The assay is described as follows: Synergistic antibacterial activity against Klebsiella pneumoniae 660/1568 producing KPC-3 assessed as cefepime MIC at 4 ug/ml by broth microdilution method. The format is functional. Particulars: dose 4 µg/ml. The essentials: as §1
Assay [7] deals with Klebsiella pneumoniae. Briefly: Synergistic antibacterial activity against Klebsiella pneumoniae 729/1679 producing KPC-3 assessed as cefepime MIC at 4 ug/ml by broth microdilution method. The format is functional. The conditions noted are these: dose 4 µg/ml. The essentials:
as §1

Assay [8] deals with Klebsiella pneumoniae. The assay is described as follows: Synergistic antibacterial activity against Klebsiella pneumoniae 1108/1989 producing KPC-3 assessed as cefepime MIC at 4 ug/ml by broth microdilution method. Type of assay: functional. The conditions noted are these: dose 4 µg/ml. A digest of the protocol:
as §1

In assay [9] the test system is Klebsiella pneumoniae. Briefly: Synergistic antibacterial activity against Klebsiella pneumoniae 11978 producing OXA-48 assessed as cefepime MIC at 4 ug/ml by broth microdilution method. Type of assay: functional. The conditions noted are these: dose 4 µg/ml. The essentials: as §1
In assay [10] the test system is Acinetobacter baumannii. The assay is described as follows: Synergistic antibacterial activity against Acinetobacter baumannii PR319 producing OXA-23/24/40 assessed as cefepime MIC at 4 ug/ml by broth microdilution method. Type of assay: functional. Particulars: dose 4 µg/ml.
The test system of assay [11] is Acinetobacter baumannii. Briefly: Synergistic antibacterial activity against Acinetobacter baumannii PR381 producing OXA-24/40 assessed as cefepime MIC at 4 ug/ml by broth microdilution method. The format is functional. Particulars: dose 4 µg/ml.
Assay [12] relates to Acinetobacter baumannii. The assay is described as follows: Synergistic antibacterial activity against Acinetobacter baumannii PR448 producing OXA-23 assessed as cefepime MIC at 4 ug/ml by broth microdilution method. The format is functional. Particulars: dose 4 µg/ml.
Assay [13] concerns Acinetobacter baumannii. The assay is described as follows: Synergistic antibacterial activity against Acinetobacter baumannii PR474 producing OXA-23/24/40 assessed as cefepime MIC at 4 ug/ml by broth microdilution method. The format is functional. The conditions noted are these: dose 4 µg/ml.
Assay [14] has as its system Escherichia coli. Briefly: Synergistic antibacterial activity against Escherichia coli DH10B assessed as meropenem MIC at 4 ug/ml by broth microdilution method. The format is functional. Particulars: dose 4 µg/ml.
Assay [15] concerns Klebsiella pneumoniae. The assay is described as follows: Synergistic antibacterial activity against Klebsiella pneumoniae 776/1742 producing KPC-2 assessed as meropenem MIC at 4 ug/ml by broth microdilution method. The format is functional. The conditions noted are these: dose 4 µg/ml.
Assay [16] relates to Klebsiella pneumoniae. The assay is described as follows: Synergistic antibacterial activity against Klebsiella pneumoniae 977/1916 producing KPC-3 assessed as meropenem MIC at 4 ug/ml by broth microdilution method. Type of assay: functional. Particulars: dose 4 µg/ml.
Assay [17] relates to Klebsiella pneumoniae. Briefly: Synergistic antibacterial activity against Klebsiella pneumoniae CAV 1543 producing OXA-48 assessed as meropenem MIC at 4 ug/ml by broth microdilution method. The format is functional. The conditions noted are these: dose 4 µg/ml.
Assay [18] concerns Pseudomonas aeruginosa. The assay is described as follows: Synergistic antibacterial activity against Pseudomonas aeruginosa CL232 assessed as meropenem MIC at 4 ug/ml by broth microdilution method. The format is functional. The conditions noted are these: dose 4 µg/ml.
In assay [19] the test system is Pseudomonas aeruginosa. The assay is described as follows: Synergistic antibacterial activity against Pseudomonas aeruginosa 839 assessed as meropenem MIC at 4 ug/ml by broth microdilution method. Type of assay: functional. Particulars: dose 4 µg/ml.
The subject of assay [20] is Acinetobacter baumannii. Briefly: Synergistic antibacterial activity against Acinetobacter baumannii PR474 producing OXA-23/24/40 assessed as meropenem MIC at 4 ug/ml by broth microdilution method. Type of assay: functional. Particulars: dose 4 µg/ml.
In assay [21] the test system is Bacteria. Briefly: Inhibition of bacteria OXA-48 assessed as second order rate constant K2/K using nitrocefin as substrate.
For assay [22], the system named is Klebsiella pneumoniae. The assay is described as follows: Antibacterial activity against Klebsiella pneumoniae CAV 1636 producing OXA-181 by broth microdilution method. Type of assay: functional.
The test system of assay [23] is Bacteria.

For `O.O=C(NC1CCNCC1)[C@@H]1CC[C@@H]2CN1C(=O)N2OS(=O)(=O)O` [RELEBACTAM], the MIC in the assay with Escherichia coli [1] was more than 16 µg/mL; in the assay on Escherichia coli [2], more than 16 µg/mL; in the assay on Pseudomonas aeruginosa [3], more than 16 µg/mL; against Pseudomonas aeruginosa [4], more than 16 µg/mL; in the assay on Escherichia coli [5] it was not above 0.12 µg/mL; in the assay on Klebsiella pneumoniae [6], 0.25 µg/mL. The MIC in the assay with Klebsiella pneumoniae [7] is 0.5 µg/mL; with Klebsiella pneumoniae [8] it was 0.5 µg/mL; with Klebsiella pneumoniae [9], 2 µg/mL; in the assay on Acinetobacter baumannii [10], more than 16 µg/mL; in the assay on Acinetobacter baumannii [11], more than 16 µg/mL; in the assay with Acinetobacter baumannii [12], 16 µg/mL. Moreover, the MIC was more than 16 µg/mL with Acinetobacter baumannii [13]; not above 0.12 µg/mL in the assay on Escherichia coli [14]; 0.5 µg/mL in the assay on Klebsiella pneumoniae [15]; not above 0.12 µg/mL with Klebsiella pneumoniae [16]; 8 µg/mL with Klebsiella pneumoniae [17]; more than 16 µg/mL with Pseudomonas aeruginosa [18]. The MIC with Pseudomonas aeruginosa [19] is 1 µg/mL; with Acinetobacter baumannii [20], more than 16 µg/mL.

Consider `NC(=O)[C@@H]1CC[C@@H]2CN1C(=O)N2OS(=O)(=O)[O-].[Na+]` [AVIBACTAM SODIUM], for which the K in the assay on Bacteria [21] was 1.4 10^3/M/s. Moreover, the MIC was 4 µg/mL with Escherichia coli [1]; more than 16 µg/mL with Escherichia coli [2]; more than 16 µg/mL against Klebsiella pneumoniae [22]; more than 16 µg/mL against Pseudomonas aeruginosa [4]; not above 0.12 µg/mL with Escherichia coli [5]; not above 0.12 µg/mL with Klebsiella pneumoniae [6]. Moreover, the MIC in the assay with Klebsiella pneumoniae [7] was 0.25 µg/mL; with Klebsiella pneumoniae [8], not above 0.12 µg/mL; in the assay on Klebsiella pneumoniae [9], 0.25 µg/mL; in the assay on Acinetobacter baumannii [10] it was more than 16 µg/mL; in the assay with Acinetobacter baumannii [11], more than 16 µg/mL; in the assay on Acinetobacter baumannii [12], 16 µg/mL. In addition, the MIC is more than 16 µg/mL in the assay with Acinetobacter baumannii [13]; not above 0.12 µg/mL in the assay with Escherichia coli [14]; not above 0.12 µg/mL with Klebsiella pneumoniae [15]; not above 0.12 µg/mL in the assay with Klebsiella pneumoniae [16]; not above 0.12 µg/mL in the assay with Klebsiella pneumoniae [17]; more than 16 µg/mL with Pseudomonas aeruginosa [18]. The MIC with Pseudomonas aeruginosa [19] is 1 µg/mL; in the assay on Acinetobacter baumannii [20], more than 16 µg/mL. The T1/2 in the assay on Bacteria [23] was found to be 23.9 h.
